Data on eight molecules can be found in ChEMBL document CHEMBL1287726, “Bisaryldiketene derivatives: A new class of selective ligands for c-myc G-quadruplex DNA” (Bioorg Med Chem, 2010).

Assay [1] addresses Nucleic Acid. Put plainly: Binding affinity to single-strand Pu27 oligonucleotide assessed as formation of G-quadruplex complex after 3 mins by PCR stop assay. The format is nucleic-acid assay. Summed up:
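PCR stop assay: Pu27 with complementary Pu27rev (10 pmol each), 0.16 mM dNTP, 2.5 U Taq polymerase and ligand in 1× PCR buffer. Cycling 94 °C 3 min, then 35 cycles of 94 °C/58 °C/72 °C, 30 s each. Double-stranded product detected by electrophoresis; IC50 is the concentration inhibiting amplification by 50%.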

For assay [2], the system named is Nucleic Acid. Put plainly: Binding affinity to F-c-kit1-T G-quadruplex DNA assessed as change in melting temperature at 1 uM by FRET assay (reference value: 54 degC). In kind it is nucleic-acid assay. Summed up:
(§1)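 FRET melting of dual FAM/TAMRA-labelled oligonucleotide (0.2 μM), pre-annealed in K+ buffer (90 °C 5 min, slow cooling, 4 °C overnight), in 10 mM Tris-HCl pH 7.4, 60 mM KCl with ligand at 1 μM. Equilibrated 25 °C 5 min, then heated 1 °C/min to 95 °C; excitation 492 nm, emission 516 nm. ΔTm = Tm(DNA+ligand) − Tm(DNA).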

Assay [3] deals with human telomeric G-quadruplex DNA F21T (human). In words: Binding affinity to F21T G-quadruplex DNA assessed as change in melting temperature at 1 uM by FRET assay (reference value: 60 degC).
Assay [4] relates to c-myc G-quadruplex DNA F22T (human). Put plainly: Binding affinity to human F22T G-quadruplex DNA assessed as change in melting temperature at 1 uM by FRET assay (reference value: 78 degC).
The test system of assay [5] is Nucleic Acid. In words: Binding affinity to F-c-kit2-T G-quadruplex DNA assessed as change in melting temperature at 1 uM by FRET assay (reference value: 75 degC). The format is nucleic-acid assay. The gist of the method: as §1
The test system of assay [6] is Nucleic Acid. Put plainly: Binding affinity to F22T G-quadruplex DNA assessed as decrease in melting temperature at 1 uM by FRET assay in presence of duplex DNA competitor ds26. In kind it is nucleic-acid assay. Summed up: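 Competitive FRET melting: 0.2 μM F22T premixed with excess duplex ds26 (3 μM or 10 μM), ligand at 1 μM, in 10 mM Tris-HCl pH 7.4, 60 mM KCl. Heated 1 °C/min from 25 °C to 95 °C; ex 492/em 516 nm; ΔTm determined.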

For assay [7], the system named is Nucleic Acid. In words: Binding affinity to F10T hairpin duplex DNA assessed as change in melting temperature at 1 uM by FRET assay (reference value: 64 degC).
For assay [8], the system named is Nucleic Acid. Put plainly: Selectivity ratio, K for F22T G-quadruplex DNA to K for c-kit2 G-quadruplex DNA. The format is nucleic-acid assay.
Assay [9] concerns Nucleic Acid. Put plainly: Binding affinity to HTG21 G-quadruplex DNA assessed as change in melting temperature by isothermal titration calorimetry. In kind it is nucleic-acid assay. The gist of the method:
(§2)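 ITC at 25 °C: preannealed G-quadruplex (5 μM) in cell, ligand (400 μM) in syringe, both in 10 mM Tris-HCl pH 7.4, 150 mM KCl, degassed. Thirty 10 μL injections at 4 min intervals. Heats of ligand dilution into buffer subtracted before fitting the integrated thermograms for K, ΔH, ΔS.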
(In ITC the heat of successive injections is recorded.)

Assay [10] concerns Nucleic Acid. Put plainly: Binding affinity to Pu27 G-quadruplex DNA assessed as change in melting temperature by isothermal titration calorimetry. In kind it is nucleic-acid assay. Summed up:
as §2

Assay [11] has as its system Nucleic Acid. In words: Binding affinity to F22T G-quadruplex DNA assessed as change in melting temperature at 1 uM by FRET assay in presence of G-quadruplex DNA competitor c-kit1. In kind it is nucleic-acid assay. The gist of the method:
(§3)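 Competitive FRET melting: 0.2 μM F22T with ligand at 1 μM, without or with 3 μM or 10 μM unlabelled G-quadruplex competitor (c-kit1, c-kit2 or HTG21), in 10 mM Tris-HCl pH 7.4, 60 mM KCl. Heated 1 °C/min from 25 °C to 95 °C; ex 492/em 516 nm; ΔTm determined.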

Assay [12] concerns Nucleic Acid. In words: Binding affinity to c-kit1 G-quadruplex DNA assessed as change in melting temperature by isothermal titration calorimetry. In kind it is nucleic-acid assay. Summed up: as §2
The test system of assay [13] is Nucleic Acid. Put plainly: Binding affinity to F22T G-quadruplex DNA assessed as change in melting temperature at 1 uM by FRET assay in presence of G-quadruplex DNA competitor c-kit2. The format is nucleic-acid assay. The gist of the method:
as §3

For assay [14], the system named is Nucleic Acid. In words: Binding affinity to F22T G-quadruplex DNA assessed as decrease in melting temperature at 1 uM by FRET assay in presence of G-quadruplex DNA competitor HTG21. In kind it is nucleic-acid assay. Summed up:
as §3

The test system of assay [15] is Nucleic Acid. Put plainly: Binding affinity to c-kit2 G-quadruplex DNA assessed as change in melting temperature by isothermal titration calorimetry. The format is nucleic-acid assay. The gist of the method: as §2
In assay [16] the test system is Nucleic Acid. Put plainly: Selectivity ratio, K for F22T G-quadruplex DNA to K for c-kit1 G-quadruplex DNA. In kind it is nucleic-acid assay.
Assay [17] concerns Nucleic Acid. Put plainly: Selectivity ratio, K for F22T G-quadruplex DNA to K for human F21T G-quadruplex DNA. In kind it is nucleic-acid assay.

Where “and” joins values, the source holds several entries; their conditions need not be identical. Equal values may be shown once. Calls of active or inactive are those of the source. The calls are words filed in the database; no cut-off is given here.

What is called IC50 is the concentration that inhibits the measured activity by half. As usually defined, the ΔTm is the shift of the melting midpoint relative to a reference. Take `CN1C/C(=C\c2ccc3ncccc3c2)C(=O)/C(=C/c2ccc3ncccc3c2)C1`: in assay [1], the half-inhibitory concentration (IC50) is over 20 µM. In addition, the ΔTm in assay [2] is 1 °C; in assay [3] it was 4 °C; in [4] it was 1 °C; in [5] it was 1 °C; in [7], 0 °C. Further, the result in [6] was inactive.

In the case of `O=C1/C(=C\c2ccc3ncccc3c2)CCC/C1=C/c1ccc2ncccc2c1`, the IC50 in [1] was over 20 µM. The ΔTm came out at 1 °C in assay [2]; 0 °C in [3]; 2 °C in assay [4]; 0 °C in [5]; 0 °C in assay [7]. For the same molecule, the result in assay [6] was inactive.

As to `O=C1/C(=C/c2ccc3ncccc3c2)CC/C1=C\c1ccc2ncccc2c1`, the IC50 in assay [1] is over 20 µM. For the same molecule, the ΔTm is 1 °C in assay [2]; 0 °C in [3]; 2 °C in assay [4]; 0 °C in assay [5]; 0 °C in [7]. In assay [6], the result was inactive.

Regarding `C[n+]1cccc2cc(/C=C3/CCC/C(=C/c4ccc5c(ccc[n+]5C)c4)C3=O)ccc21`, in assay [1], the half-maximal inhibitory concentration (IC50) stood at 1.1 µM. For the same molecule, the ΔTm in [2] worked out at 17 °C; in [3], 10 °C; in assay [4], 9 °C; in [5], 12 °C; in assay [7], 0 °C. Besides, the result in [6] was inactive.

For `O=C(/C=C/c1ccc2ncccc2c1)/C=C/c1ccc2ncccc2c1`, the IC50 in assay [1] was over 20 µM. Moreover, the ΔTm in assay [2] amounted to 10 °C; in assay [3] it was 3 °C; in [4], 2 °C; in assay [5], 5 °C; in assay [7], 0 °C. Besides, in assay [6], the result was inactive.

As for `C[n+]1cccc2cc(/C=C3\C[N+](C)(C)C/C(=C\c4ccc5c(ccc[n+]5C)c4)C3=O)ccc21`, the IC50 in [1] amounted to 12.6 µM. For the same molecule, the ΔTm in assay [2] was 14 °C; in assay [3], 7 °C; in assay [4], 7 °C; in assay [5] it was 6 °C; in assay [7] it was 0 °C. Besides, in assay [6], the outcome was inactive.

`C[n+]1cccc2cc(/C=C/C(=O)/C=C/c3ccc4c(ccc[n+]4C)c3)ccc21`: in assay [1], the IC50 was found to be 0.7 µM. The ΔTm in [2] turned out to be 24 °C; in [3], 17 °C; in assay [4], 13 °C; in assay [5], 17 °C; in assay [7], 0 °C. Further, the outcome in [6] was inactive.

For the molecule `C[n+]1cccc2cc(/C=C3\CC/C(=C\c4ccc5c(ccc[n+]5C)c4)C3=O)ccc21`, the Selectivity ratio in assay [8] worked out at 25; in assay [16] it was 25; in [17], 200. The IC50 in [1] was determined as 0.9 µM. Further, the K in assay [9] was 3.61 ×10⁴ /M; in assay [10] it was 8.05 ×10⁶ /M and 4.42 ×10⁴ /M; in assay [12], 3.08 ×10⁵ /M; in [15], 1.27 ×10⁵ /M. Besides, the ΔTm in assay [2] was 29 °C; in assay [3], 23 °C; in [4] it was 17 °C; in [5], 20 °C; in assay [7], 1 °C. Also, the Activity in assay [11] and in assay [13] was 40% throughout. For the same molecule, in assay [14], the result was Active. In assay [6], the result was inactive.
